OX1R antag-1: antagonists of human orexin 1 receptor (OX1R) | OX1R-expressing cells, FRET antagonist read-out | actives 1.8% (n = 330,000) | Orexin/Hypocretin receptor type 1 (Homo sapiens), O43613 | inhibition, % at 6.6 µM; in the data active = inhibition mostly above about 38%, no sharp cut-off; inactive = mostly below about 40%;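 also: 0% = agonist challenge alone and 100% = reference antagonist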
CHO parental Ca: ATP-evoked calcium signal inhibitors, parental CHO, primary screen, counter-screen for OX1R antagonist project, cell-based, fluorescence, Fluo-8 calcium dye | actives 0.63% (n = 330,000) | inhibition, % at 5.6 µM | parental CHO-K1, ATP-induced calcium, Fluo-8 fluorescence | AID 463079, 2010;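 active = inhibition above that plate's mean sample inhibition plus 3 SD, cut at about 26% in these data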;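 also: 0% = ATP-challenged DMSO wells and 100% = DMSO wells without ATP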
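Material – parental CHO cells · Reagent – ATP stimulus · Compound – single nominal dose of 5.6 µM per compound · Detection – Fluo-8 fluorescence · Read-out basis – percent inhibition of calcium signal · Controls – ATP-challenged DMSO wells low, unchallenged DMSO wells high · Repeats – no replicates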
OX1R antag-2: OX1R (HCRTR1) antagonists, primary screen, fluorescence, CHO/OX1R cells, Fluo-8 calcium, orexin A; actives 0.43% (n = 330,000); Fluo-8 calcium fluorescence; Orexin/Hypocretin receptor type 1 (Homo sapiens), O43613; inhibition, % at 5 µM; AID 434989, 2010;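 active = inhibition above its plate's threshold, mean inhibition of all tested compounds on the plate plus 3 SD, cut at about 37% in these data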;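 also: 0% = orexin A challenge wells and 100% = SB-334867-A antagonist wells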
TAAR1 antagonist: human TAAR1 antagonists, primary screen, Fluo-8 calcium fluorescence, CHO RD-HGA16 cells | Trace amine-associated receptor 1 (Homo sapiens), Q96RJ0 | antagonist | inhibition, % at 3 µM | actives 1.5% (n = 360,000) | AID 624466, 2012;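 active = inhibition above a per-plate cutoff, the mean inhibition of test compounds on that plate plus 3 SD, cut at about 49% in these data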;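 also: 0% = DMSO plus EC80 beta-PEA response and 100% = DMSO alone without agonist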
Target sequence (Q96RJ0 whole entry, looked up): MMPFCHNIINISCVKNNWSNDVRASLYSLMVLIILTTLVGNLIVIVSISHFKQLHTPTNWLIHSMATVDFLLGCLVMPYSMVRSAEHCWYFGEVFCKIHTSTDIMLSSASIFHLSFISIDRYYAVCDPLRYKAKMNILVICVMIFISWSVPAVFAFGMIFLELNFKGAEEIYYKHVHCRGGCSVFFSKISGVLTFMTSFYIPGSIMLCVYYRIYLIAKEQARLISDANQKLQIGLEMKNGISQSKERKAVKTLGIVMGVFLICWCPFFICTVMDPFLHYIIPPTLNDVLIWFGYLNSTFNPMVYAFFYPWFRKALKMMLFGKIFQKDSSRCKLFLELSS
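Test system – hTAAR1-expressing CHO RD-HGA16 cells, Gα16-coupled · Reagent – β-PEA at EC80 concentration, post-compound challenge · Compound dosing – 3 µM, single point · Timing – 140 s kinetic read after compound, 140 s after agonist · Detection – Fluo-8 intracellular calcium dye fluorescence, real-time kinetic reads · Control set – DMSO and EC80 PEA controls · Repeats – n of 1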
TAAR1 ag: human TAAR1 agonists, primary screen, Fluo-8 calcium fluorescence, CHO RD-HGA16 cells; Trace amine-associated receptor 1 (Homo sapiens), Q96RJ0; vehicle wells 0%, saturating PEA agonist 100%; activation, % at 3 µM; actives 0.99% (n = 360,000);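 active = activation above the mean activation of all test compounds in the run plus 3 SD, cut at about 38% in these data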
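System: CHO-derived RD-HGA16 cells with stable Gα16 and human TAAR1 / Times: 17-24 h plating, Fluo-8 75 min 37 °C, 30 min RT / Technique: calcium-sensitive Fluo-8 signal, excitation 470-495, emission 515-575 nm / Measure: % activation relative to PEA EC100 response / Benchmarks: DMSO and PEA EC100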
GPR7 antagonist: GPR7 receptor antagonists, primary screen, cell-based, fluorescence, single concentration; Neuropeptides B/W receptor type 1 (Homo sapiens), P48145; GPR7-expressing cells, fluorescence antagonist assay; inhibition, % at 4.4 µM; actives 1.1% (n = 290,000); AID 1861, 2009; in the data active = inhibition above about 16%, passing the limit was not always enough;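 also: cells stimulated with the agonist NPW; 0% = agonist with vehicle and 100% = vehicle without agonist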
Target sequence (P48145 whole entry, looked up): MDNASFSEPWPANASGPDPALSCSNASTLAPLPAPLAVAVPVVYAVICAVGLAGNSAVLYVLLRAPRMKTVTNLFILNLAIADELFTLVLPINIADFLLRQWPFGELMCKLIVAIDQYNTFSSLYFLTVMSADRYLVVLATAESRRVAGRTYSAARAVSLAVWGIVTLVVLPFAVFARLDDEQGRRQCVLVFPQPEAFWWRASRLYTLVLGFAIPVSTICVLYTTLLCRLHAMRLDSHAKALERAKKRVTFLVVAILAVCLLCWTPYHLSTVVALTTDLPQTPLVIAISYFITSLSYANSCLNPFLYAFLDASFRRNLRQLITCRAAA
nonsel antag count: nonselective antagonists in TAAR1 counter-screen cells, counter-screen for hTAAR1 antagonist project, cell-based, fluorescence, calcium; shares compounds with TAAR1 antagonist; counterscreen cell line, antagonist mode; inhibition, % at 3 µM; actives 77% (n = 2,400); AID 651780, 2012; in the data active = inhibition above about 22%;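 also: CHO-Ga16 host cells stimulated with ATP at an EC80 level; 0% = agonist EC80 plus vehicle and 100% = vehicle without agonist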
TAAR1 ant conf: human TAAR1 antagonists, retest of hits, confirmation, cell-based, fluorescence | shares compounds with TAAR1 antagonist | TAAR1-expressing cells, fluorescence antagonist read-out | inhibition, % at 3 µM | actives 40% (n = 2,400); in the data active = inhibition above about 49%;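 also: CHO-Ga16 host cells challenged with agonist PEA near its EC80; 0% = agonist at EC80 plus vehicle and 100% = vehicle with no agonist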
Ga16 ag counter: calcium activation in Ga16-expressing cells, counter-screen for TAAR1 antagonist project, cell-based, fluorescence; agonist counterscreen; shares compounds with TAAR1 antagonist; AID 651953, 2012; activation, % at 3 µM; actives 18% (n = 2,400); in the data active = activation above about 12%;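 also: 0% = vehicle wells and 100% = saturating stimulus response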
TAAR1 ag counter: TAAR1 activation by candidate antagonists – cell-based, fluorescence, counter-screen for TAAR1 antagonist project. activation, % at 3 µM. actives 2% (n = 2,400). shares compounds with TAAR1 antagonist. AID 651955, 2012. hTAAR1 cell line, agonist mode; in the data active = activation above about 37%;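 also: CHO cells stably expressing TAAR1 with calcium dye readout; 0% = DMSO vehicle and 100% = full agonist response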
* marks the source's active call; other numbers are inactive results; x = not tested or not shown. Only some compounds are listed: those with a hit (about 4.6% of all), similar ones and a draw of the others.

SMILES	OX1R antag-1	CHO parental Ca	OX1R antag-2	TAAR1 antagonist	TAAR1 ag	GPR7 antagonist	nonsel antag count	TAAR1 ant conf	Ga16 ag counter	TAAR1 ag counter
O=C(Nc1cccc(-c2nnc(-c3ccco3)o2)c1)C(c1ccccc1)c1ccccc1	41	-1	-4	64*	18	-11	29*	39	2	0
COc1ccc(NC(=O)CSc2ncc(-c3ccc(F)cc3)n2Cc2ccco2)cc1	33	-14	6	26	5	13	x	x	x	x
CC(O)(c1cccnc1)c1nc(/C=C/c2ccccc2)cs1 (stereo not drawn)	x	x	x	-16	1	x	x	x	x	x
C[C@H](NC(=O)c1nc[nH]c1C(=O)NCCCCCNC(=O)OC(C)(C)C)C(=O)OC(C)(C)C	34	-4	-22	61*	18	-3	31*	45	9	5
O=C(Nc1ncc([N+](=O)[O-])s1)C1CC(=O)N(c2ccc(F)cc2)C1 (stereo not drawn)	26	16	-17	14	15	1	x	x	x	x
CN(NS(=O)(=O)c1ccccc1)c1nc2ccccc2nc1C(F)(F)F	42	-15	-3	-10	6	-4	x	x	x	x
Cc1ccccc1NC(=O)CCN1CCCC1	-4	-1	-17	-25	6	-1	x	x	x	x
O=C(NCCN1C(=O)S/C(=C\c2ccccc2)C1=O)C1CCN(S(=O)(=O)c2cccs2)CC1	32	-4	13	67*	20	-2	46*	52*	15*	8
N#C/C(=C\c1ccc(Sc2ccccc2)o1)c1nc2ccccc2[nH]1	53	0	-11	45	11	-6	x	x	x	x
CC(=O)N1CCN(C(=O)c2cc(-c3cccc4ccccc34)nc3ccccc23)CC1	5	-18	-31	67*	12	-16	33*	48	9	10
CC(=O)Nc1ccc(Nc2nc(-c3ccccc3)nc3ccccc23)cc1	29	4	-19	59*	21	-1	34*	56*	8	6
COc1ccccc1-n1c(Cc2cccc3ccccc23)nnc1SCC(=O)O	x	x	x	-4	0	x	x	x	x	x
CC1Cc2ccccc2N1C(=O)c1cc2c(=O)n3ccccc3nc2n1C (stereo not drawn)	10	-20	-19	56*	17	-14	27*	49*	12*	18
Cc1cccc(-c2cc(C(=O)Nc3cccnc3)c3ccccc3n2)c1	16	-30	-43	58*	1	-19	17	28	5	3
O=C(N[C@H](C(=O)N1CCC[C@H]1C(=O)NCCc1ccccc1Cl)c1ccccc1)C1CC1	x	x	x	12	37	x	x	x	x	x
CC(C)(C)OC(=O)CNC(=O)c1[nH]cnc1C(=O)NCCCCCNC(=O)OC(C)(C)C	26	3	-11	68*	29	-10	41*	60*	16*	16
Cc1cccc(/C=C/C(=O)c2cc(Br)ccc(=O)c2O)c1	14	-10	-12	51*	35	-1	36*	27	14*	17
CN(CC(=O)Nc1cccc(F)c1)CC(=O)Nc1cccc(S(=O)(=O)N2CCCCCC2)c1	0	-8	-20	61*	20	0	21	44	12*	15
O=C(N/C(=C/c1cccc([N+](=O)[O-])c1)C(=O)N1CCOCC1)c1ccc(Br)cc1	12	-4	-19	-35	10	-5	x	x	x	x
COc1ccccc1/C=C/C(=O)NC(=S)NCC1CCCO1 (stereo not drawn)	3	-9	-7	74*	6	-12	27*	52*	5	7
COc1ccc(N(C)S(=O)(=O)c2cccc(C(=O)Nc3cccc(C(=O)NC4CC4)c3)c2)cc1	8	-16	-5	61*	9	x	21	40	11	8
CCc1ccc(-c2cc(C)no2)cc1S(=O)(=O)N1CCOc2ccc(C)cc21	29	-9	-3	-20	-1	-10	x	x	x	x
O=C(OCC(=O)N1CCc2ccccc21)c1c2c(nc3ccccc13)CCCC2	40	-20	-23	57*	3	-9	24*	37	1	3
COC(=O)c1cccc(S(=O)(=O)N(Cc2ccco2)Cc2cc3ccc(OC)cc3[nH]c2=O)c1	40*	-18	15	57*	21	-1	33*	57*	10	7
Cc1cc(NC(=O)CN2CCOCC2)n(-c2ccccc2)n1	0	-18	-14	-26	1	-11	x	x	x	x
SMILES	OX1R antag-1	CHO parental Ca	OX1R antag-2	TAAR1 antagonist	TAAR1 ag	GPR7 antagonist	nonsel antag count	TAAR1 ant conf	Ga16 ag counter	TAAR1 ag counter
CCN(C[C@H]1N[C@@](CC)(C(=O)OC)[C@H]2C(=O)N(Cc3ccccc3)C(=O)[C@@H]12)C(=O)c1ccccc1	-2	-17	-32	50*	17	x	25*	43	11	12
O=C(N/N=C/c1ccccc1[N+](=O)[O-])c1ccc2nc[nH]c2c1	15	2	-6	6	3	-13	x	x	x	x
Nc1[nH]c(C(=O)c2ccccc2)c(-c2ccc(Br)cc2)c1C(=O)c1ccccc1	x	x	x	-40	9	x	x	x	x	x
O=C(Nc1cccc(-c2nc3ccccc3o2)c1)c1cccnc1	65*	-17	-17	67*	10	1	23*	35	10	7
COC(=O)C1=C(C)N(C)C(=NCc2cccc(C(F)(F)F)c2)NC1c1ccc(C(F)(F)F)cc1 (stereo not drawn)	x	x	x	51*	27	x	33*	40	13*	26
O=C(CSc1nnc(Nc2ccccc2)s1)Nc1ccc(S(=O)(=O)N2CCOCC2)cc1	47	22	25	57*	26	-6	36*	37	8	12
Cc1ccc([C@H]2C[C@@H](O)[C@H](n3cc(C4CC4)nn3)CN2C(=O)c2cccs2)cc1	x	x	x	-4	1	x	x	x	x	x
COC(=O)[C@]12C[C@H](CC(=O)NCc3cccc(C(F)(F)F)c3)C(=O)N(Cc3ccccc3)C1=C[C@H](C(C)(C)C)O[C@@H]2C	x	x	x	-15	-2	x	x	x	x	x
